HKDC1 inh: inhibitors of human hexokinase HKDC1. 340,000 compounds, 0.16% hits. inhibition, % at 20 µM. Q2TB90. AID 493160. recombinant HKDC1, G6PDH/diaphorase resazurin coupled fluorescence;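 active = inhibition above about 35% when tested at 20 µM, limit read from the data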
Target sequence (Q2TB90 whole entry, looked up): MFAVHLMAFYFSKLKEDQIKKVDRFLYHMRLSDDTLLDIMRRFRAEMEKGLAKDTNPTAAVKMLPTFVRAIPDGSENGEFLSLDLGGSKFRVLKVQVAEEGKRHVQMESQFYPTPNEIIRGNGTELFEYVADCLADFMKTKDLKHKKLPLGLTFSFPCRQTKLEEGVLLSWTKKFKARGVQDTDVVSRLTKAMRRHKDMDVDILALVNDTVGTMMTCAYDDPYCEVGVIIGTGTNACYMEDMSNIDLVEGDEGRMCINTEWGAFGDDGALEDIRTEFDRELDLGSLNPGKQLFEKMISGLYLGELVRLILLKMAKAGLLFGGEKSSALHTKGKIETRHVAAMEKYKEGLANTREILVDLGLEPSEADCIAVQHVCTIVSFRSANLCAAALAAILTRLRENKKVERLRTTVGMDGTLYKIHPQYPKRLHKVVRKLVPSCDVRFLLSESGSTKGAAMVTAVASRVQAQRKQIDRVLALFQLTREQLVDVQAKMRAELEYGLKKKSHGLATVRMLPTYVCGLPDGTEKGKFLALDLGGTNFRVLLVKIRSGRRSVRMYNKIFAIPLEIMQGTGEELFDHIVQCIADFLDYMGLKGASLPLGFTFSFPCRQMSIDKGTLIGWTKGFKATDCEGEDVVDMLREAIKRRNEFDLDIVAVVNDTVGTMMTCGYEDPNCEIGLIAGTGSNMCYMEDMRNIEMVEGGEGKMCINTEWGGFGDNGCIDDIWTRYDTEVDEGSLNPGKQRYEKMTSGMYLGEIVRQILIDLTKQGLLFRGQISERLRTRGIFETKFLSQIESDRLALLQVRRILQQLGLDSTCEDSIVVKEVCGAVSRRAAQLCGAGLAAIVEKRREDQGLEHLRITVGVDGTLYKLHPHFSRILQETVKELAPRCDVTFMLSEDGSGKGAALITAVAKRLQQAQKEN
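Material – in-house recombinant HK5 (HKDC1) enzyme · Quantity – HKDC1 at 5 µg/mL · Buffer or medium – pH 8.0 Tris buffer with 10 mM MgCl2 · Reagent – glucose with 1 mM ATP · Dosing – single 20 µM dose · Times – reaction time 90 min, room temperature, protected from light · Technique – resorufin fluorescence at 613 nm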
HSP90 refold inh: inhibitors of HSP90 luciferase refolding in rabbit reticulocyte lysate; 290,000 compounds, 0.91% hits; luciferase refolding luminescence, 3 h; AID 1789; inhibition, % at 5.6 µM;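 active = inhibition above the screen-wide mean plus 3 SD, computed separately per campaign, cut at about 16% in these data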;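 note: inhibitors lower the luminescence because luciferase stays unfolded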
HSF1 inhib: HSF1 inhibition. NIH3T3-HGL HSE-luciferase, MG132-induced, luminescence 8 h; stronger effect = lower value. activity change, negative = inhibition, % at 7.5 µM (by protocol). 300,000 compounds, 0.77% hits. AID 2098;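 active = more than half of replicate wells show activity change below -50%, luminescence cut by over half; inconclusive = some wells, but at most half, below -50%; inactive = no replicate well below -50%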;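 note: luciferase reports HSF-1 transcriptional activity via heat shock element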
Hsp70 activator: switches on Hsp70 transcription; HeLa Hsp70 promoter luciferase reporter, luminescence; scaled: vehicle 0, proteasome-inhibitor control 100%; activation, % at 10 µM; 200,000 compounds, 0.04% hits; AID 1203;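 active = activation above the mean across all tested compounds plus 3 SD, cutoff set per campaign, cut at about 5.5% in these data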
HSF-1 act: increases HSF-1 driven luciferase reporter signal | NIH3T3-HGL HSF-1 luciferase reporter, MG132, 8 h; 100% = twice DMSO control signal | activation, % at 9 µM | 300,000 compounds, 1.7% hits | AID 504408;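 active = mean replicate activation of at least 50% with a set share of replicates each reaching 50%; inconclusive = only one of those two conditions met; inactive = mean below 50% and too few replicates reaching it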
Tb hexokinase: T. brucei hexokinase 1 inhibition; recombinant TbHK1, G6PDH-coupled NADH A340; inhibition, % at 10 µM; 220,000 compounds, 0.11% hits; AID 1430;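 active = inhibition of 50% or more in the single-dose primary screen; inactive = inhibition below 50%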
HSP90 confirm: confirmation of HSP90 inhibitors; 2,300 compounds, 64% hits; rabbit reticulocyte lysate, luciferase refolding luminescence, 3 h; shares compounds with HSP90 refold inh; inhibition, % at 5.9 µM; AID 1846; in the data active = inhibition above about 18%
luciferase ctr: firefly luciferase inhibition, HSP90 counter-screen; 2,300 compounds, 48% hits; shares compounds with HSP90 refold inh; inhibition, % at 5.9 µM; purified native firefly luciferase, luminescence; AID 1847;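 active = inhibition above the mean inhibition of all tested sample wells plus 3 SD, cut at about 10% in these data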
Each line names hits and unclear results; the compound was inactive in the other large screens (follow-up assays come after a bar, where shown). An excerpt weighted towards active compounds, which were near 3.1% of everything screened.

CCOc1ccc(NC(=O)Nc2nnc(CC)s2)cc1	HSP90 refold inh 18 | HSP90 confirm inactive | luciferase ctr inactive
COc1ccc(N(CC(=O)Nc2ccccc2OC)S(=O)(=O)c2ccc(NC(C)=O)cc2)cc1	none (no result: Hsp70 activator, Tb hexokinase)
CN(C)c1ccc(/C=C(\C#N)c2ccccc2)cc1	none (no result: HSF1 inhib, Hsp70 activator, HSF-1 act)
O=C(NCCc1ccccc1)c1cccc(N2CCCC2=O)c1	HSP90 refold inh 35 (no result: Hsp70 activator, Tb hexokinase) | HSP90 confirm 52 | luciferase ctr 33
Cc1ccc(OCC(=O)NC(=S)Nc2ccccn2)c(Br)c1	HSP90 refold inh 72.5, HSF1 inhib -62.8 (no result: Hsp70 activator, Tb hexokinase) | HSP90 confirm 80.4 | luciferase ctr 79.4
Cc1ccc(Nc2nc(-c3sc(NC(=O)c4cccc(Cl)c4)nc3C)cs2)cc1	HSP90 refold inh 70 (no result: HKDC1 inh) | HSP90 confirm 46 | luciferase ctr inactive
COc1ccccc1C(=O)Nc1nc2ccccc2s1	HSP90 refold inh 91, HSF1 inhib -88 (no result: Hsp70 activator, Tb hexokinase) | HSP90 confirm 96 | luciferase ctr 93
CCN(CC)CCOC(=O)c1ccc(NC(=O)/C=C/c2cccs2)cc1	HSP90 refold inh 27 | HSP90 confirm inactive | luciferase ctr inactive
COc1ccc(CNC(=O)c2cc(=O)c3cc(C)cc(C)c3o2)cc1	none (no result: Hsp70 activator, Tb hexokinase)
COc1ccc2c(c1)c(C(=O)CN1CCN(Cc3ccccc3)CC1)c(C)n2C	HSP90 refold inh 28.1 (no result: Hsp70 activator) | HSP90 confirm inactive | luciferase ctr inactive
Cc1cc2ncc(-c3ncc(C(F)(F)F)cc3Cl)cn2n1	HSP90 refold inh 18 | HSP90 confirm 67 | luciferase ctr 55
C#CC(=O)N(c1ccc(OC)cc1OC)C(C(=O)NC1CCCC1)c1cccs1 (configuration not stated)	none
Cc1nc(-c2noc(-c3ccccc3Cl)n2)c(C(F)(F)F)o1	none (no result: Hsp70 activator)
O=C1N=C(N2CCCCC2)SC1=C1CCCC1	none
O=C(O)c1ccc(NC(=O)c2ccco2)c(NC(=O)c2ccco2)c1	none (no result: Hsp70 activator, Tb hexokinase)
Brc1csc(/C=N/Nc2nc3ccccc3s2)c1	none
O=C(O)c1cccc(-n2c(O)c(C=C3N=c4ccccc4=N3)sc2=S)c1	HSP90 refold inh 47 (no result: Hsp70 activator) | HSP90 confirm 66 | luciferase ctr inactive
C#CCn1cc(/C=C2\NC(=O)NC2=O)c2ccccc21	HSP90 refold inh 67 (no result: Hsp70 activator, Tb hexokinase) | HSP90 confirm 53 | luciferase ctr inactive
CCOC(=O)/C(C#N)=C\c1cc(C)n(-c2ccccc2)c1C	HSP90 refold inh 50, HSF1 inhib -63 | HSP90 confirm 63 | luciferase ctr 62
CCOC(=O)Nc1cc(C(=O)OCC)c(C)nc1C	HSP90 refold inh 27.1 | HSP90 confirm inactive | luciferase ctr inactive
Cc1ccc2nc(-c3ccc(NC(=O)C4CCCO4)cc3)[nH]c2c1 (configuration not stated)	HSP90 refold inh 24.1 | HSP90 confirm 54.8 | luciferase ctr 35.2
COc1ccc(N2C(=S)N(C(=O)c3ccccc3)C(=Nc3ccccc3)C2=Nc2ccccc2)cc1	none
CC(=O)N1c2ccc(S(=O)(=O)NCC3CCC(C(=O)NC4CCCCC4)CC3)cc2CC1C (configuration not stated)	none (no result: Hsp70 activator, Tb hexokinase)
Cc1cccc(-c2noc(C3CCCCC3)n2)c1	HSP90 refold inh 64.5 | HSP90 confirm inactive | luciferase ctr inactive
COc1ccc2cc(C(=O)CS(=O)(=O)c3ccccc3)c(=O)oc2c1	none (no result: Hsp70 activator, Tb hexokinase)
O=c1[nH]c(C2CCN(S(=O)(=O)c3cccc(Cl)c3)CC2)nc2c1nnn2Cc1ccccc1	none (no result: Hsp70 activator, Tb hexokinase)
O=C(Nc1nc2cc3c(cc2s1)OCO3)c1ccco1	HSP90 refold inh 25 (no result: HSF1 inhib, Hsp70 activator, HSF-1 act) | HSP90 confirm 69 | luciferase ctr 68
COc1ccc(OC)c(NC(=O)c2cccc(NC(=O)c3ccccc3C(=O)O)c2)c1	none (no result: Hsp70 activator, Tb hexokinase)
Oc1c(C=Nc2cccc3cccnc23)sc2ccccc12	HSP90 refold inh 37 (no result: HKDC1 inh) | HSP90 confirm 23 | luciferase ctr 50
CCC(=O)NC1=C(Cl)C(=O)C(NC(=O)CC)=C(Cl)C1=O	HSP90 refold inh 30 (no result: HSF1 inhib, Hsp70 activator, HSF-1 act) | HSP90 confirm inactive | luciferase ctr 75
CCNC(=S)N/N=C/c1ccccc1[N+](=O)[O-]	HSP90 refold inh 20 | HSP90 confirm inactive | luciferase ctr inactive
CSCCC(NC(=O)c1ccccc1Cl)C(=O)N(C)Cc1cccs1 (configuration not stated)	none (no result: Hsp70 activator, Tb hexokinase)
Cc1cc(N=Nc2ccc(C)c(N=Nc3cc(C)c(N)cc3N)c2)c(N)cc1N	HSP90 refold inh 17 (no result: Hsp70 activator) | HSP90 confirm 33 | luciferase ctr 51
COc1ccc(C(=O)/C(=C\c2ccco2)N2C=CC=CC2=C(C#N)C#N)cc1	HSF-1 act inconclusive
O=C(CN1C(=O)NC2(CCCCCCC2)C1=O)Nc1cccc(Br)c1	none (no result: HSP90 refold inh, HSF1 inhib, Hsp70 activator, HSF-1 act, Tb hexokinase)
COc1cc(OC)c(C(=O)OCC(=O)Nc2ccc(S(=O)(=O)N3CCOCC3)cc2)cc1OC	none (no result: HSP90 refold inh, HSF1 inhib, Hsp70 activator, HSF-1 act, Tb hexokinase)
c1ccc2c(c1)CNc1ccccc1-2	none (no result: HSP90 refold inh, HSF1 inhib, Hsp70 activator, HSF-1 act, Tb hexokinase)
COC(=O)C1CCN(CC(=O)Nc2ccccc2Sc2ccccc2)CC1	none
O=C1OCC(CO)(CO)N=C1NNc1cc(Cl)ccc1Cl	none
CCOc1ccc2nc(NC(=O)c3ccco3)sc2c1	HSP90 refold inh 39 (no result: Hsp70 activator, Tb hexokinase) | HSP90 confirm 51 | luciferase ctr 45
O=C(Nc1nc2cc3c(cc2s1)OCCO3)c1ccco1	HSP90 refold inh 78, HSF1 inhib -55 (no result: Hsp70 activator, Tb hexokinase) | HSP90 confirm 91 | luciferase ctr 89
CCOC(=O)c1cc(NC(=O)Nc2cc(C)ccn2)c(C)nc1C	none
COC(=O)c1sc(NC(=O)c2cc(C)on2)nc1C	none (no result: Hsp70 activator, Tb hexokinase)
Cc1nc(-c2noc(-c3cccc(Cl)c3)n2)c(C(F)(F)F)o1	HSP90 refold inh 21 (no result: Hsp70 activator) | HSP90 confirm inactive | luciferase ctr inactive
CC(C)(C)c1ccc(-c2nnc3sc(-c4ccccn4)nn23)cc1	HSP90 refold inh 40, HSF1 inhib -53 | HSP90 confirm 54 | luciferase ctr 26
COc1cccc(NC(=O)c2sc(NC(=O)c3ccncc3)nc2C)c1	HSP90 refold inh 78.5 (no result: Hsp70 activator) | HSP90 confirm 79.9 | luciferase ctr 41.4
O=C(Nc1ccc2c(c1)OCCO2)c1ccc(Cl)cc1Cl	HSP90 refold inh 33, HSF-1 act inconclusive (no result: Hsp70 activator, Tb hexokinase) | HSP90 confirm 40 | luciferase ctr 30
CC(C)(C)c1ccc(C(=O)NCCc2ccccc2)cc1	HSP90 refold inh 21 (no result: Hsp70 activator, Tb hexokinase) | HSP90 confirm 53 | luciferase ctr 43
O=C(Nc1ccc(N2CCOCC2)cc1)C1CCN(S(=O)(=O)Cc2ccccc2)CC1	HSP90 refold inh 25 | HSP90 confirm inactive | luciferase ctr inactive
Cc1ccc(OC(=O)CCC(=O)Nc2ccc(C(N)=O)cc2)cc1	none (no result: HSP90 refold inh, Hsp70 activator, Tb hexokinase)
O=C(O)c1ccc(-c2nc(-c3ccc(Cl)cc3)cs2)cc1	none
